Screens (PubChem BioAssay)
MrgX1 antagonist – human MrgX1 receptor antagonism, primary screen | 1.3% of 310,000 active | B-score at 10 µM | AID 588676 | Q96LB2 | MRGX1-HEK293 calcium flux, Fluo-4, BAM8-22 antagonism; stronger effect = lower value;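 active means calcium-response B-score plate-corrected more than 3 library SD below zero, starting fluorescence within 5 deviations, no agonist response on first addition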;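 further: peak minus trough fluorescence over baseline after final BAM8-22 challenge near maximal dose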
Target sequence (Q96LB2 whole entry, looked up): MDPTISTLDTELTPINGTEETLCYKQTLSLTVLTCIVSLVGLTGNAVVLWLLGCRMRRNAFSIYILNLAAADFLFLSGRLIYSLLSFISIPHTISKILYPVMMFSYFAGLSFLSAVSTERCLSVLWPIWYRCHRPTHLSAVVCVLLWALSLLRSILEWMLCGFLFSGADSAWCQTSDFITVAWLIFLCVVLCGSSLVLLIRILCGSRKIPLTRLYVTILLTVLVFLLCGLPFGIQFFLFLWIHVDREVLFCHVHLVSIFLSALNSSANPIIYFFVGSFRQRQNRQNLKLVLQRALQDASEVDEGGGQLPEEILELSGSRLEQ
MrgX1 ag – human MrgX1 receptor agonism, primary screen; Q96LB2; MrgX1-HEK293 cells, Fluo-4 calcium fluorescence, agonist mode; stronger effect = higher value; B-score at 10 µM; 0.44% of 310,000 active; AID 588627;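 active means calcium response B-score plate-corrected fluorescence ratio at least 3 library SD, with starting fluorescence B-score inside 5 SD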
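System – MrgX1-expressing HEK293 cells · Incubation – cells plated overnight, dye loaded 0.5 h 37 °C, 0.5 h room temperature · Technique – kinetic Fluo-4 NW fluorescence of intracellular calcium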
MrgX1 PAM – human MrgX1 positive allosteric modulation, primary screen | MrgX1-HEK293, Fluo-4 calcium flux, FDSS; stronger effect = higher value | B-score at 10 µM | 0.63% of 310,000 active | AID 588675;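 active means plate-corrected calcium response at least 3 library SD above typical, normal starting fluorescence, not activating the receptor alone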;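 further: compound read alongside a low EC10 to EC30 dose of BAM8-22 agonist; peak minus trough fluorescence over baseline measured at the second addition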
RGS4 pot – RGS4 potentiation or activation; HEK293 M3R/inducible RGS4, carbachol calcium flux Fluo4; stronger effect = lower value; B-score at 10 µM; 0.92% of 310,000 active; AID 463111;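 active means B-score of the integrated calcium signal more than 4 SD below the library mean, with starting fluorescence not abnormally high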;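 further: negative B-score means reduced calcium response which marks RGS4 activation or potentiation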
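Material: M3R-expressing HEK293 line, RGS4 induced by doxycycline | Schedule: Overnight RGS4 induction, 30 min dye load 37 °C, 20 min compound RT | Measured by: Fluo4 fluorescence kinetic imaging of calcium | Read-out: Integrated calcium ratio converted to B score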
RGS4 inh – inhibitors of human RGS4. HEK293 M3R/RGS4 inducible, Fluo-4 calcium flux; stronger effect = higher value; triggered by carbachol at its EC20. 0.45% of 310,000 active. B-score at 10 µM. P49798;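 active means B-score, a plate-corrected calcium signal, over three deviations above library mean, with baseline fluorescence within five deviations of library mean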;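 further: RGS4 expression induced by doxycycline in cells with stable M3 receptor; B-score is computed from the integrated fluorescence ratio over baseline after carbachol; higher B-score means a larger calcium signal and so more RGS4 inhibition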
Target sequence (P49798 whole entry, looked up): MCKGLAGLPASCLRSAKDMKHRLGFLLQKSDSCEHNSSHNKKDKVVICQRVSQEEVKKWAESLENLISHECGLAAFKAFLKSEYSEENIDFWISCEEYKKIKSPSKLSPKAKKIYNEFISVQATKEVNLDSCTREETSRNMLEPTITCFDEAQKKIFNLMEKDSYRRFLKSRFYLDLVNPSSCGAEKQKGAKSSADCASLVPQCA
RGS4 activ val – confirmation of RGS4 activators. shares compounds with RGS4 pot. HEK293 M3R/RGS4 inducible, carbachol calcium flux Fluo4. inhibition, % at 10 µM. 89% of 1,100 active. AID 602282;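 active means inhibition above 3 SD of the buffer control wells, cut at about 41% in these data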;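 further: signal is the integrated peak-minus-minimum Fluo4 fluorescence over baseline ratio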
RGS4 act ctr – activity in cells without induced RGS4 expression. HEK293 M3R non-induced RGS4, Fluo4 calcium flux; after carbachol challenge at its EC90. inhibition, % at 10 µM. shares compounds with RGS4 pot. 82% of 1,100 active;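 active means inhibition exceeding 3 SD of buffer-only control wells, cut at about 26% in these data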;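 further: percent drop in integrated peak-minus-baseline over baseline Fluo4 ratio after carbachol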
Active calls of the source: *; i = inactive; . = no result given. Sampled rows, rich in hits. Any-hit rate of the full collection: about 3.5%.

SMILES	MrgX1 antagonist	MrgX1 ag	MrgX1 PAM	RGS4 pot	RGS4 inh	RGS4 activ val	RGS4 act ctr
CCCCCn1nc(C(=O)N(CC(C)C)c2c(N)n(CCCC)c(=O)[nH]c2=O)c2ccccc2c1=O	i	i	i	i	i	.	.
Cc1cc(C(=O)Nc2ccc(Br)cc2)cs1	i	i	i	i	i	.	.
N#Cc1ccsc1NC(=O)CCN1CCN(C(c2ccccc2)c2ccccc2)CC1	i	i	i	-9.1*	i	74*	84*
COc1ccccc1CCC(=O)Oc1ccccc1C#N	i	i	i	i	i	.	.
Cc1ccc(CNC(=O)CSc2nc3c(sc4ccccc43)c(=O)n2CCCN2CCCC2)cc1	i	i	i	-11*	i	94*	97*
CS(=O)(=O)N(CCc1ccccc1)CC(=O)Nc1ccc(OCc2ccccc2)cc1	i	i	i	i	i	.	.
CCC[C@H]1COCCS(=O)(=O)N1Cc1ccccc1F	i	i	i	i	i	.	.
O=C(O)c1ccc(N2CC3CC(C2)c2cccc(=O)n2C3)c(NS(=O)(=O)c2cccc(C(F)(F)F)c2)c1 (stereo unspecified)	i	i	i	i	i	.	.
COc1ccc(CC(=O)Nc2nc(-c3ccc(F)c(F)c3)cs2)cc1	i	i	i	-10*	i	92*	96*
O=C(COc1ncnc2sccc12)N1CCN(C(=O)c2ccco2)CC1	i	i	i	i	i	.	.
CN(C)c1ccc(/C=C2\SC(=S)N(Nc3ncc(C(F)(F)F)cc3Cl)C2=O)cc1	i	i	13*	i	i	.	.
O=C(Nc1c[nH]c(=O)[nH]c1=O)c1cccc([N+](=O)[O-])c1	i	i	i	i	i	.	.
Cc1ccc(N2CCN(S(=O)(=O)c3ccc4oc(=O)ccc4c3)CC2)cc1Cl	i	i	i	i	i	.	.
COC(=O)C(C)(C)ONC(=O)Nc1ccccc1[N+](=O)[O-]	i	i	i	i	i	.	.
Cc1cc(C)n2c(Br)c(CN3CCCC(C)C3)nc2n1 (stereo unspecified)	i	i	i	i	i	.	.
CC(C)Cn1c(-c2csc3c2CCCC3)n[nH]c1=S	i	i	i	-8*	i	94*	67*
CCOc1nc(-c2ccccc2)ncc1Oc1ccccc1	i	i	i	i	i	.	.
C/C=C1\COC(C(=O)NCc2ccccc2)(C(F)(F)F)C=C1C=C(C)C (stereo unspecified)	i	i	i	-7.8*	i	92*	93*
COCCN(C(=O)Nc1ccc(OC)cc1)c1nc2ccccc2s1	i	i	i	i	i	.	.
COc1ccc(CC(=O)Nc2ccc(-c3nnc(-c4ccccc4)o3)cc2)cc1OC	i	i	i	i	i	.	.
S=c1[nH]nc(-c2ccccc2Cl)n1/N=C/C=C/c1ccco1	i	i	i	-8.2*	i	94*	89*
O=C(OCCOc1cccc(Cl)c1)c1cc(S(=O)(=O)N2CCOCC2)ccc1F	i	i	i	i	i	.	.
O=C(NC1CCN(Cc2ccccc2)CC1)C1COc2ccccc2O1 (stereo unspecified)	i	i	i	-8.5*	i	92*	87*
O=C(Nc1ccc2c(c1)Cc1ccccc1-2)c1cccnc1	i	i	i	i	i	.	.
O=C(Nc1ccc2c(c1)OCCO2)c1cccnc1	i	i	i	-8.1*	i	0	0
SMILES	MrgX1 antagonist	MrgX1 ag	MrgX1 PAM	RGS4 pot	RGS4 inh	RGS4 activ val	RGS4 act ctr
O=[N+]([O-])c1cccc(-c2ccc(/C=N/Nc3nc(N4CCCCC4)nc(N4CCCCC4)n3)o2)c1	i	i	i	-13*	i	81*	84*
O=C(Nc1cccc(Cl)c1)c1cc(N=Nc2ccc([N+](=O)[O-])cc2Cl)ccc1O	-4.6*	i	i	i	i	.	.
CN(C(=O)Cn1nnc(-c2ccccc2)n1)C1CCS(=O)(=O)C1 (stereo unspecified)	i	i	i	i	i	.	.
N#CC(C#N)=c1ccc2c(c1)N1C3=C(CCCC3)CC3CCCCC31N=2 (stereo unspecified)	i	i	i	-8.2*	i	84*	84*
CCOCCOC(=O)C(C)Oc1ccc(Oc2ncc(Cl)cc2Cl)cc1 (stereo unspecified)	i	i	i	i	i	.	.
CN1CCN(C(=S)NC(=O)c2ccccc2Br)CC1	i	i	i	i	i	.	.
CN(C)CC(=O)N1c2ccccc2Sc2ccc(Cl)cc21	i	i	i	-8*	i	91*	69*
CCOC(=O)C1CCCN(C(=O)c2ccc3nc(-c4cccc(OC)c4)oc3c2)C1 (stereo unspecified)	i	i	i	-8.7*	i	54*	84*
CC1CCCN(C(=O)COC(=O)c2cc(-c3cccs3)nn2-c2ccccc2)C1 (stereo unspecified)	i	i	i	-10*	i	92*	70*
CN1/C(=C\C(=O)Nc2ccc(F)cc2)C(C)(C)c2ccccc21	i	i	i	-8.8*	i	50*	26*
O=C1CCc2ccc(OCCCCN3CCN(c4cccc(Cl)c4Cl)CC3)cc2N1	i	i	i	-9.2*	i	79*	65*
COc1ccc(Br)cc1C(=O)NC(=S)Nc1ccc(CN2CCOCC2)cc1	i	i	i	-9.8*	i	92*	87*
O=C(O)CNC(=O)C(c1ccccc1)c1ccccc1	i	i	i	i	i	.	.
CC1CCC(NC(=O)c2ccc(NC3=NC4CS(=O)(=O)CC4S3)cc2)CC1 (stereo unspecified)	i	i	i	i	i	.	.
CC(=O)Nc1ccc2c(c1)ncn2-c1ccc(C)cc1	i	i	i	i	i	.	.
CN1/C(=C\C(=O)Nc2ccc(Cl)cc2)C(C)(C)c2ccccc21	i	i	i	-9.7*	i	92*	95*
CCc1ccc2c(c1)Sc1ccccc1CC2N1CCN(C)CC1 (stereo unspecified)	i	i	i	-8.9*	i	92*	90*
C[n+]1cccc2ccc3c(c21)OC(N)=C(C#N)C3c1ccccc1 (stereo unspecified)	i	i	i	-12*	i	76*	84*
COc1cc(/C=N/NC(=O)C2c3ccccc3Oc3ccccc32)ccc1O	i	i	i	i	i	.	.
COc1ccc(N(CC(=O)Nc2cc(C)ccc2C)S(=O)(=O)c2c(C)[nH]c(=O)[nH]c2=O)cc1	i	i	i	i	i	.	.
